{
  "source": "ChEMBL document CHEMBL1123180",
  "about": "“Improved glucose tolerance in rats treated with oxazolidinediones” (1986)",
  "note": "Calls of active or inactive are those of the source. No cut-off for these calls is given here.",
  "data": [
    {"tested_on": "Rattus norvegicus", "assay": "Compound was tested for the ability to lower blood sugar level at the dose of 100 mg/kg in fasted rats, by using glucose tolerance test(GTT)", "format": "functional", "outline": "(§1)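 Male albino rats, groups of five or six, fasted 18–24 h. Glucose 1 g/kg given ip; test drug (0.1 to 100 mg/kg) or water (controls) given orally. Tail-vein blood sampled over 0–3 h; glucose (mg/100 mL) measured by Autoanalyser ferricyanide method. Value is percent lowering of blood glucose vs controls at 0.5 h; a lowering of ≥9% is needed for P = 0.05.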", "units": {"Blood sugar lowering": "%"}, "values": [
      {"smiles": "O=C1NC(=S)OC1c1ccccc1", "note": "(configuration not stated)", "Blood sugar lowering": 17}
    ]},
    {"tested_on": "Rattus norvegicus", "assay": "Ability to lower blood sugar level at the dose of 5 mg/kg in fasted rats, by using glucose tolerance test(GTT)", "format": "functional", "outline": "as §1", "units": {"Blood sugar lowering": "%"}, "values": [
      {"smiles": "O=C1NC(=O)C(c2ccccc2F)O1", "note": "(configuration not stated)", "Blood sugar lowering": 10},
      {"smiles": "CCOc1ccccc1C1OC(=O)NC1=O", "note": "(configuration not stated)", "Blood sugar lowering": 15},
      {"smiles": "COc1ccc(Br)cc1C1OC(=O)NC1=O", "note": "(configuration not stated)", "Blood sugar lowering": 22},
      {"smiles": "CC(=O)Nc1ccccc1C1OC(=O)NC1=O", "note": "(configuration not stated)", "Blood sugar lowering": 14},
      {"smiles": "CCOc1ccc(Cl)cc1C1OC(=O)NC1=O", "note": "(configuration not stated)", "Blood sugar lowering": 11},
      {"smiles": "CCOc1cccc(F)c1C1OC(=O)NC1=O", "note": "(configuration not stated)", "Blood sugar lowering": 9},
      {"smiles": "COc1ccccc1C1OC(=O)NC1=O", "note": "(configuration not stated)", "Blood sugar lowering": 14},
      {"smiles": "CCOc1ccc(F)cc1C1OC(=O)NC1=O", "note": "(configuration not stated)", "Blood sugar lowering": 9}
    ]},
    {"tested_on": "Rattus norvegicus", "assay": "Ability to lower blood sugar level at the dose of 10 mg/kg in fasted rats, by using glucose tolerance test(GTT); NA=Inactive", "format": "functional, organism-based", "design": "dose 10 mg/kg", "outline": "as §1", "values": [
      {"smiles": "COc1cc(C2OC(=O)NC2=O)c(C)cc1F", "note": "(configuration not stated)", "Blood sugar lowering": "inactive"},
      {"smiles": "COc1ccc(C(C)C)cc1C1OC(=O)NC1=O", "note": "(configuration not stated)", "Blood sugar lowering": "inactive"},
      {"smiles": "COc1cc(C)c(Cl)cc1C1OC(=O)NC1=O", "note": "(configuration not stated)", "Blood sugar lowering": "inactive"},
      {"smiles": "O=C1NC(=O)C(c2c(Cl)cccc2OCC2CC2)O1", "note": "(configuration not stated)", "Blood sugar lowering": "inactive"},
      {"smiles": "COc1ccc(S(=O)(=O)N(C)C)cc1C1OC(=O)NC1=O", "note": "(configuration not stated)", "Blood sugar lowering": "inactive"},
      {"smiles": "COc1ccc(OC)c(C2OC(=O)NC2=O)c1", "note": "(configuration not stated)", "Blood sugar lowering": "inactive"},
      {"smiles": "COc1cccc(C2OC(=O)NC2=O)c1", "note": "(configuration not stated)", "Blood sugar lowering": "inactive"},
      {"smiles": "O=C1NC(=O)C(c2ccc(F)cc2C(F)(F)F)O1", "note": "(configuration not stated)", "Blood sugar lowering": "inactive"},
      {"smiles": "O=C1NC(=O)C(c2c(Cl)cccc2-n2cccc2)O1", "note": "(configuration not stated)", "Blood sugar lowering": "inactive"},
      {"smiles": "COc1cc(C2OC(=O)NC2=O)c(Cl)cc1C", "note": "(configuration not stated)", "Blood sugar lowering": "inactive"}
    ]},
    {"tested_on": "Rattus norvegicus", "assay": "Compound was tested for the ability to lower blood sugar level at the dose of 100 mg/kg in fasted rats, by using glucose tolerance test(GTT); NA=Inactive", "format": "functional, organism-based", "design": "dose 100 mg/kg", "outline": "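Male albino rats (groups of five or six) fasted 18–24 h, given glucose 1 g/kg ip plus oral drug (range 0.1–100 mg/kg) or water for controls. Tail-vein blood glucose sampled over 0–3 h, read by ferricyanide autoanalyser method. Value is percent blood glucose lowering vs controls at 0.5 h; ≥9% lowering needed for significance at P = 0.05.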", "values": [
      {"smiles": "NC1=NC(=O)C(c2ccccc2)O1", "note": "(configuration not stated)", "Blood sugar lowering": "inactive"}
    ]},
    {"tested_on": "Rattus norvegicus", "assay": "Ability to lower blood sugar level at the dose of 25 mg/kg in fasted rats, by using glucose tolerance test(GTT); NA=Inactive", "format": "functional, organism-based", "design": "dose 25 mg/kg", "outline": "as §1", "values": [
      {"smiles": "COc1ccc(CCn2ccnc2)cc1C1OC(=O)NC1=O", "note": "(configuration not stated)", "Blood sugar lowering": "inactive"},
      {"smiles": "O=C1NC(=O)C(c2ccccc2NS(=O)(=O)c2ccccc2)O1", "note": "(configuration not stated)", "Blood sugar lowering": "inactive"},
      {"smiles": "O=C1NC(=O)C(c2ccccc2OCCn2ccnc2)O1", "note": "(configuration not stated)", "Blood sugar lowering": "inactive"},
      {"smiles": "COc1ccc(N)cc1C1OC(=O)NC1=O", "note": "(configuration not stated)", "Blood sugar lowering": "inactive"},
      {"smiles": "O=C1NC(=O)C(c2c(Cl)cccc2OCc2ccccc2)O1", "note": "(configuration not stated)", "Blood sugar lowering": "inactive"},
      {"smiles": "COc1ccc(S(=O)(=O)NC(=O)NC2CCCCC2)cc1C1OC(=O)NC1=O", "note": "(configuration not stated)", "Blood sugar lowering": "inactive"},
      {"smiles": "CS(=O)(=O)Nc1ccccc1C1OC(=O)NC1=O", "note": "(configuration not stated)", "Blood sugar lowering": "inactive"},
      {"smiles": "COc1cccc(C(F)(F)F)c1C1OC(=O)NC1=O", "note": "(configuration not stated)", "Blood sugar lowering": "inactive"},
      {"smiles": "O=C(Nc1ccccc1C1OC(=O)NC1=O)NC1CCCCC1", "note": "(configuration not stated)", "Blood sugar lowering": "inactive"},
      {"smiles": "COc1ccc(C(N)=O)cc1C1OC(=O)NC1=O", "note": "(configuration not stated)", "Blood sugar lowering": "inactive"},
      {"smiles": "COc1ccc(-c2ccccc2)cc1C1OC(=O)NC1=O", "note": "(configuration not stated)", "Blood sugar lowering": "inactive"},
      {"smiles": "O=C1NC(=O)C(c2c(F)cccc2C(F)(F)F)O1", "note": "(configuration not stated)", "Blood sugar lowering": "inactive"},
      {"smiles": "COc1cccc(N)c1C1OC(=O)NC1=O", "note": "(configuration not stated)", "Blood sugar lowering": "inactive"},
      {"smiles": "O=C1NC(=O)C(c2c(Cl)cccc2[N+](=O)[O-])O1", "note": "(configuration not stated)", "Blood sugar lowering": "inactive"},
      {"smiles": "COc1cccc(NC(C)=O)c1C1OC(=O)NC1=O", "note": "(configuration not stated)", "Blood sugar lowering": "inactive"},
      {"smiles": "COc1ccc(C(=O)O)cc1C1OC(=O)NC1=O", "note": "(configuration not stated)", "Blood sugar lowering": "inactive"}
    ]},
    {"tested_on": "Rattus norvegicus", "assay": "Ability to lower blood sugar level at the dose of 100 mg/kg in fasted rats, by using glucose tolerance test(GTT)", "format": "functional", "outline": "as §1", "units": {"Blood sugar lowering": "%"}, "values": [
      {"smiles": "O=C1NC(=O)C(c2cccc(Cl)c2)O1", "note": "(configuration not stated)", "Blood sugar lowering": 26},
      {"smiles": "COc1ccc(C2OC(=O)NC2=O)cc1", "note": "(configuration not stated)", "Blood sugar lowering": 19},
      {"smiles": "O=C1NC(=O)C(c2ccccc2OCc2ccccc2)O1", "note": "(configuration not stated)", "Blood sugar lowering": 11},
      {"smiles": "CCOc1ccc(C2OC(=O)NC2=O)cc1", "note": "(configuration not stated)", "Blood sugar lowering": 18},
      {"smiles": "COc1ncccc1C(=O)NCCc1ccc(C2OC(=O)NC2=O)cc1", "note": "(configuration not stated)", "Blood sugar lowering": 26},
      {"smiles": "O=C1NC(=O)C(c2cccc(Oc3ccccc3)c2)O1", "note": "(configuration not stated)", "Blood sugar lowering": 12},
      {"smiles": "Cc1ccc(C2OC(=O)NC2=O)cc1", "note": "(configuration not stated)", "Blood sugar lowering": 10},
      {"smiles": "O=C1NC(=O)C(c2ccc(OCc3ccccc3)cc2)O1", "note": "(configuration not stated)", "Blood sugar lowering": 20},
      {"smiles": "O=C1NC(=O)C(c2ccc(F)cc2)O1", "note": "(configuration not stated)", "Blood sugar lowering": 21},
      {"smiles": "O=C1NC(=O)C(c2ccc3c(c2)OCO3)O1", "note": "(configuration not stated)", "Blood sugar lowering": 18}
    ]},
    {"tested_on": "Rattus norvegicus", "assay": "Ability to lower blood sugar level at the dose of 25 mg/kg in fasted rats, by using glucose tolerance test(GTT)", "units": {"Blood sugar lowering": "%"}, "values": [
      {"smiles": "COc1cccc([N+](=O)[O-])c1C1OC(=O)NC1=O", "note": "(configuration not stated)", "Blood sugar lowering": 10}
    ]}
  ]
}
